Measured values from ChEMBL document CHEMBL1255424, “Antistaphylococcal activity of ACHN-490 tested alone and in combination with other agents by time-kill assay” (2010).
Values after ≈ are worked out from the molar mass of the structure shown.

Key:
Assay type in all cases: functional
Staphylococcus aureus [1] = assay: Antibacterial activity against vancomycin-intermediate Staphylococcus aureus isolate 1014 after 24 hrs by modified broth macrodilution method; details: isolate 1014, 24 h
Procedure, shortened: (§1)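 MIC read after 24 h incubation by modified broth macrodilution, validated per CLSI recommendations, against recent clinical MRSA isolates (hospital- and community-acquired, hVISA, VISA, VRSA). Daptomycin tests ran in Mueller-Hinton broth with added calcium.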

Staphylococcus aureus [2] = assay: Antibacterial activity against vancomycin-intermediate Staphylococcus aureus after 24 hrs by modified broth macrodilution method; procedure, shortened: as §1
Staphylococcus aureus [3] = assay: Antibacterial activity against vancomycin-intermediate Staphylococcus aureus isolate 1005 after 24 hrs by modified broth macrodilution method; details: isolate 1005, 24 h; procedure, shortened: as §1
Staphylococcus aureus [4] = assay: Antibacterial activity against vancomycin-resistant Staphylococcus aureus isolate 509 after 24 hrs by modified broth macrodilution method; details: isolate 509, 24 h; procedure, shortened: as §1
Staphylococcus aureus [5] = assay: Antibacterial activity against community-acquired methicillin-resistant panton-valentine leukocidin-positive Staphylococcus aureus isolate 815 after 24 hrs by modified broth macrodilution method; details: isolate 815, 24 h; procedure, shortened: as §1
Staphylococcus aureus [6] = assay: Antibacterial activity against community-acquired methicillin-resistant panton-valentine leukocidin-positive Staphylococcus aureus isolate 813 after 24 hrs by modified broth macrodilution method; details: isolate 813, 24 h; procedure, shortened: as §1
Staphylococcus aureus [7] = assay: Antibacterial activity against community-acquired methicillin-resistant panton-valentine leukocidin-negative Staphylococcus aureus isolate 1470 after 24 hrs by modified broth macrodilution method; details: isolate 1470, 24 h; procedure, shortened: as §1
Staphylococcus aureus [8] = assay: Antibacterial activity against hospital-acquired methicillin-resistant Staphylococcus aureus isolate 1851 after 24 hrs by modified broth macrodilution method; details: isolate 1851, 24 h; procedure, shortened: as §1
Staphylococcus aureus [9] = assay: Antibacterial activity against vancomycin-hetero-intermediate Staphylococcus aureus isolate 873 after 24 hrs by modified broth macrodilution method; details: isolate 873, 24 h; procedure, shortened: as §1
Staphylococcus aureus [10] = assay: Antibacterial activity against vancomycin-resistant Staphylococcus aureus isolate 557 after 24 hrs by modified broth macrodilution method; details: isolate 557, 24 h; procedure, shortened: as §1
Staphylococcus aureus [11] = assay: Antibacterial activity against hospital-acquired methicillin-resistant Staphylococcus aureus isolate 1838 after 24 hrs by modified broth macrodilution method; details: isolate 1838, 24 h; procedure, shortened: as §1
Staphylococcus aureus [12] = assay: Antibacterial activity against vancomycin-intermediate Staphylococcus aureus isolate 1015 after 24 hrs by modified broth macrodilution method; details: isolate 1015, 24 h; procedure, shortened: as §1
Staphylococcus aureus [13] = assay: Antibacterial activity against vancomycin-hetero-intermediate Staphylococcus aureus after 24 hrs by modified broth macrodilution method; procedure, shortened: as §1
Staphylococcus aureus [14] = assay: Antibacterial activity against community-acquired methicillin-resistant panton-valentine leukocidin-positive Staphylococcus aureus isolate 950 after 24 hrs by modified broth macrodilution method; details: isolate 950, 24 h; procedure, shortened: as §1
Staphylococcus aureus [15] = assay: Antibacterial activity against hospital-acquired methicillin-resistant Staphylococcus aureus isolate 1766 after 24 hrs by modified broth macrodilution method; details: isolate 1766, 24 h; procedure, shortened: as §1
Staphylococcus aureus [16] = assay: Antibacterial activity against hospital-acquired methicillin-resistant Staphylococcus aureus isolate 1751 after 24 hrs by modified broth macrodilution method; details: isolate 1751, 24 h; procedure, shortened: as §1
Staphylococcus aureus [17] = assay: Antibacterial activity against vancomycin-hetero-intermediate Staphylococcus aureus isolate 618 after 24 hrs by modified broth macrodilution method; details: isolate 618, 24 h; procedure, shortened: as §1
Staphylococcus aureus [18] = assay: Antibacterial activity against vancomycin-intermediate Staphylococcus aureus isolate 1011 after 24 hrs by modified broth macrodilution method; details: isolate 1011, 24 h; procedure, shortened: as §1
Staphylococcus aureus [19] = assay: Antibacterial activity against vancomycin-intermediate Staphylococcus aureus isolate 1287 after 24 hrs by modified broth macrodilution method; details: isolate 1287, 24 h; procedure, shortened: as §1
Staphylococcus aureus [20] = assay: Antibacterial activity against vancomycin-intermediate Staphylococcus aureus isolate 1013 after 24 hrs by modified broth macrodilution method; details: isolate 1013, 24 h; procedure, shortened: as §1
Staphylococcus aureus [21] = assay: Antibacterial activity against vancomycin-resistant Staphylococcus aureus isolate 1263 after 24 hrs by modified broth macrodilution method; details: isolate 1263, 24 h; procedure, shortened: as §1
Staphylococcus aureus [22] = assay: Antibacterial activity against vancomycin-resistant Staphylococcus aureus isolate 510 after 24 hrs by modified broth macrodilution method; details: isolate 510, 24 h; procedure, shortened: as §1
Staphylococcus aureus [23] = assay: Antibacterial activity against hospital-acquired methicillin-resistant Staphylococcus aureus isolate 1776 after 24 hrs by modified broth macrodilution method; details: isolate 1776, 24 h; procedure, shortened: as §1
Staphylococcus aureus [24] = assay: Antibacterial activity against vancomycin-intermediate Staphylococcus aureus isolate 1016 after 24 hrs by modified broth macrodilution method; details: isolate 1016, 24 h; procedure, shortened: as §1
Staphylococcus aureus [25] = assay: Antibacterial activity against vancomycin-intermediate Staphylococcus aureus isolate 1984 after 24 hrs by modified broth macrodilution method; details: isolate 1984, 24 h; procedure, shortened: as §1
Staphylococcus aureus [26] = assay: Antibacterial activity against vancomycin-intermediate Staphylococcus aureus isolate 1012 after 24 hrs by modified broth macrodilution method; details: isolate 1012, 24 h; procedure, shortened: as §1

CCCCCCCCCC(=O)N[C@@H](Cc1c[nH]c2ccccc12)C(=O)N[C@H](CC(N)=O)C(=O)N[C@@H](CC(=O)O)C(=O)N[C@@H]1C(=O)NCC(=O)N[C@@H](CCCN)C(=O)N[C@@H](CC(=O)O)C(=O)N[C@H](C)C(=O)N[C@@H](CC(=O)O)C(=O)NCC(=O)N[C@H](CO)C(=O)N[C@@H]([C@H](C)CC(=O)O)C(=O)N[C@@H](CC(=O)c2ccccc2N)C(=O)O[C@@H]1C
MIC (Staphylococcus aureus [1]): 2 µg/mL (≈ 1.23 µM)
MIC (Staphylococcus aureus [2]): 0.5 µg/mL (≈ 0.309 µM)
MIC (Staphylococcus aureus [3]): 1 µg/mL (≈ 0.617 µM)
MIC (Staphylococcus aureus [4]): 0.5 µg/mL (≈ 0.309 µM)
MIC (Staphylococcus aureus [5]): 0.5 µg/mL (≈ 0.309 µM)
MIC (Staphylococcus aureus [6]): 0.5 µg/mL (≈ 0.309 µM)
MIC (Staphylococcus aureus [7]): 0.5 µg/mL (≈ 0.309 µM)
MIC (Staphylococcus aureus [8]): 0.5 µg/mL (≈ 0.309 µM)
MIC (Staphylococcus aureus [9]): 0.5 µg/mL (≈ 0.309 µM)
MIC (Staphylococcus aureus [10]): 0.25 µg/mL (≈ 0.154 µM)
MIC (Staphylococcus aureus [11]): 0.5 µg/mL (≈ 0.309 µM)
MIC (Staphylococcus aureus [12]): 1 µg/mL (≈ 0.617 µM)
MIC (Staphylococcus aureus [13]): 0.5 µg/mL (≈ 0.309 µM)
MIC (Staphylococcus aureus [14]): 0.25 µg/mL (≈ 0.154 µM)
MIC (Staphylococcus aureus [15]): 1 µg/mL (≈ 0.617 µM)
MIC (Staphylococcus aureus [16]): 0.5 µg/mL (≈ 0.309 µM)
MIC (Staphylococcus aureus [17]): 1 µg/mL (≈ 0.617 µM)
MIC (Staphylococcus aureus [18]): 1 µg/mL (≈ 0.617 µM)
MIC (Staphylococcus aureus [19]): 2 µg/mL (≈ 1.23 µM)
MIC (Staphylococcus aureus [20]): 2 µg/mL (≈ 1.23 µM)
MIC (Staphylococcus aureus [21]): 0.5 µg/mL (≈ 0.309 µM)
MIC (Staphylococcus aureus [22]): 0.5 µg/mL (≈ 0.309 µM)
MIC (Staphylococcus aureus [23]): 0.5 µg/mL (≈ 0.309 µM)
MIC (Staphylococcus aureus [24]): 2 µg/mL (≈ 1.23 µM)
MIC (Staphylococcus aureus [25]): 2 µg/mL (≈ 1.23 µM)
MIC (Staphylococcus aureus [26]): 1 µg/mL (≈ 0.617 µM)
